Test results reported in ChEMBL document CHEMBL1926550, “Synthesis and antibacterial activity of naphthyridone derivatives containing mono/difluoro-methyloxime pyrrolidine scaffolds” (2012).
In brackets after ≈: the same amount, converted by molar mass.

Legend:
Type in all cases: functional
Klebsiella pneumoniae [1] = test: Antibacterial activity against Klebsiella pneumoniae 09-2 after 18 hrs by two fold serial dilution method; details: 09-2, 18 h
Summary of the method: (§1)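 Agar two-fold serial dilution in melted Mueller-Hinton agar, final concentrations 128 down to 0.008 μg/mL. Plates inoculated with 10⁴ cfu and incubated at 35 °C for 18 h. MIC taken as the lowest concentration giving no visible growth on the plate.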

Pseudomonas aeruginosa [2] = test: Antibacterial activity against Pseudomonas aeruginosa 10-3 after 18 hrs by two fold serial dilution method; details: 10-3, 18 h; summary of the method: as §1
Staphylococcus aureus [3] = test: Antibacterial activity against methicillin-sensitive Staphylococcus aureus 10-5 after 18 hrs by two fold serial dilution method; details: 10-5, 18 h; summary of the method: as §1
[4] = test system: Staphylococcus epidermidis; test: Antibacterial activity against methicillin-resistant Staphylococcus epidermidis 10-2 after 18 hrs by two fold serial dilution method; details: 10-2, 18 h
Summary of the method: (§2)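 Agar two-fold serial dilution in melted Mueller-Hinton agar, 128 to 0.008 μg/mL. Plates inoculated with 10⁴ cfu, incubated 35 °C for 18 h. MIC taken as lowest concentration giving no visible growth on the plate.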

Escherichia coli [5] = test: Antibacterial activity against Escherichia coli 09-2 after 18 hrs by two fold serial dilution method; details: 09-2, 18 h; summary of the method: as §1
Staphylococcus aureus [6] = test: Antibacterial activity against methicillin-sensitive Staphylococcus aureus 10-1 after 18 hrs by two fold serial dilution method; details: 10-1, 18 h; summary of the method: as §1
Staphylococcus aureus [7] = test: Antibacterial activity against methicillin-resistant Staphylococcus aureus 10-1 after 18 hrs by two fold serial dilution method; details: 10-1, 18 h; summary of the method: as §2
Enterococcus faecium [8] = test: Antibacterial activity against Enterococcus faecium 09-1 after 18 hrs by two fold serial dilution method; details: 09-1, 18 h; summary of the method: as §1
Escherichia coli [9] = test: Antibacterial activity against Escherichia coli 10-2 after 18 hrs by two fold serial dilution method; details: 10-2, 18 h; summary of the method: as §1
Staphylococcus aureus [10] = test: Antibacterial activity against methicillin-sensitive Staphylococcus aureus 10-4 after 18 hrs by two fold serial dilution method; details: 10-4, 18 h; summary of the method: as §1
Enterococcus faecalis [11] = test: Antibacterial activity against Enterococcus faecalis 09-2 after 18 hrs by two fold serial dilution method; details: 09-2, 18 h; summary of the method: as §1
Enterococcus faecalis [12] = test: Antibacterial activity against Enterococcus faecalis 09-1 after 18 hrs by two fold serial dilution method; details: 09-1, 18 h; summary of the method: as §1
Enterococcus faecium [13] = test: Antibacterial activity against Enterococcus faecium 09-2 after 18 hrs by two fold serial dilution method; details: 09-2, 18 h; summary of the method: as §1
Escherichia coli [14] = test: Antibacterial activity against Escherichia coli 10-3 after 18 hrs by two fold serial dilution method; details: 10-3, 18 h; summary of the method: as §1
Enterococcus faecium [15] = test: Antibacterial activity against Enterococcus faecium 09-4 after 18 hrs by two fold serial dilution method; details: 09-4, 18 h; summary of the method: as §1
Pseudomonas aeruginosa [16] = test: Antibacterial activity against Pseudomonas aeruginosa 10-2 after 18 hrs by two fold serial dilution method; details: 10-2, 18 h; summary of the method: as §1
Pseudomonas aeruginosa [17] = test: Antibacterial activity against Pseudomonas aeruginosa ATCC 27853 after 18 hrs by two fold serial dilution method; details: ATCC 27853, 18 h; summary of the method: as §1
Staphylococcus aureus [18] = test: Antibacterial activity against methicillin-sensitive Staphylococcus aureus 10-6 after 18 hrs by two fold serial dilution method; details: 10-6, 18 h; summary of the method: as §1
Klebsiella pneumoniae [19] = test: Antibacterial activity against Klebsiella pneumoniae 10-3 after 18 hrs by two fold serial dilution method; details: 10-3, 18 h; summary of the method: as §1
Staphylococcus aureus [20] = test: Antibacterial activity against methicillin-resistant Staphylococcus aureus 10-2 after 18 hrs by two fold serial dilution method; details: 10-2, 18 h; summary of the method: as §2
Escherichia coli [21] = test: Antibacterial activity against Escherichia coli 09-1 after 18 hrs by two fold serial dilution method; details: 09-1, 18 h; summary of the method: as §1
Klebsiella pneumoniae [22] = test: Antibacterial activity against Klebsiella pneumoniae 10-1 after 18 hrs by two fold serial dilution method; details: 10-1, 18 h; summary of the method: as §1
Enterococcus faecium [23] = test: Antibacterial activity against Enterococcus faecium 09-3 after 18 hrs by two fold serial dilution method; details: 09-3, 18 h; summary of the method: as §1
Streptococcus pneumoniae = test: Antibacterial activity against Streptococcus pneumoniae 10-1 after 18 hrs by two fold serial dilution method; details: 10-1, 18 h; summary of the method: as §1
[24] = test system: Staphylococcus epidermidis; test: Antibacterial activity against methicillin-sensitive Staphylococcus epidermidis 10-2 after 18 hrs by two fold serial dilution method; details: 10-2, 18 h; summary of the method: as §1
Enterococcus faecium [25] = test: Antibacterial activity against Enterococcus faecium 09-5 after 18 hrs by two fold serial dilution method; details: 09-5, 18 h; summary of the method: as §1
Escherichia coli [26] = test: Antibacterial activity against Escherichia coli 09-3 after 18 hrs by two fold serial dilution method; details: 09-3, 18 h; summary of the method: as §1
Escherichia coli [27] = test: Antibacterial activity against Escherichia coli 10-1 after 18 hrs by two fold serial dilution method; details: 10-1, 18 h; summary of the method: as §1
[28] = test system: Staphylococcus epidermidis; test: Antibacterial activity against methicillin-resistant Staphylococcus epidermidis 10-1 after 18 hrs by two fold serial dilution method; details: 10-1, 18 h; summary of the method: as §2
Staphylococcus aureus [29] = test: Antibacterial activity against methicillin-resistant Staphylococcus aureus 10-4 after 18 hrs by two fold serial dilution method; details: 10-4, 18 h; summary of the method: as §2
[30] = test system: Staphylococcus epidermidis; test: Antibacterial activity against methicillin-sensitive Staphylococcus epidermidis 10-1 after 18 hrs by two fold serial dilution method; details: 10-1, 18 h; summary of the method: as §1
Escherichia coli [31] = test: Antibacterial activity against Escherichia coli ATCC 25922 after 18 hrs by two fold serial dilution method; details: ATCC 25922, 18 h; summary of the method: as §1
Pseudomonas aeruginosa [32] = test: Antibacterial activity against Pseudomonas aeruginosa 10-1 after 18 hrs by two fold serial dilution method; details: 10-1, 18 h; summary of the method: as §1
Staphylococcus aureus [33] = test: Antibacterial activity against methicillin-sensitive Staphylococcus aureus 10-3 after 18 hrs by two fold serial dilution method; details: 10-3, 18 h; summary of the method: as §1
Staphylococcus aureus [34] = test: Antibacterial activity against Staphylococcus aureus ATCC 25923 after 18 hrs by two fold serial dilution method; details: ATCC 25923, 18 h; summary of the method: as §1
Enterococcus faecium [35] = test: Antibacterial activity against Enterococcus faecium 09-6 after 18 hrs by two fold serial dilution method; details: 09-6, 18 h; summary of the method: as §1
Staphylococcus aureus [36] = test: Antibacterial activity against methicillin-sensitive Staphylococcus aureus 10-2 after 18 hrs by two fold serial dilution method; details: 10-2, 18 h; summary of the method: as §1
Staphylococcus aureus [37] = test: Antibacterial activity against methicillin-resistant Staphylococcus aureus 10-3 after 18 hrs by two fold serial dilution method; details: 10-3, 18 h; summary of the method: as §2

| SMILES | MIC (Klebsiella pneumoniae [1]) [µg/mL] | MIC (Pseudomonas aeruginosa [2]) [µg/mL] | MIC (Staphylococcus aureus [3]) [µg/mL] | MIC [4] [µg/mL] | MIC (Escherichia coli [5]) [µg/mL] | MIC (Staphylococcus aureus [6]) [µg/mL] | MIC (Staphylococcus aureus [7]) [µg/mL] | MIC (Enterococcus faecium [8]) [µg/mL] | MIC (Escherichia coli [9]) [µg/mL] | MIC (Staphylococcus aureus [10]) [µg/mL] | MIC (Enterococcus faecalis [11]) [µg/mL] | MIC (Enterococcus faecalis [12]) [µg/mL] | MIC (Enterococcus faecium [13]) [µg/mL] | MIC (Escherichia coli [14]) [µg/mL] | MIC (Enterococcus faecium [15]) [µg/mL] | MIC (Pseudomonas aeruginosa [16]) [µg/mL] | MIC (Pseudomonas aeruginosa [17]) [µg/mL] | MIC (Staphylococcus aureus [18]) [µg/mL] | MIC (Klebsiella pneumoniae [19]) [µg/mL] | MIC (Staphylococcus aureus [20]) [µg/mL] | further results |
| --- | --- | --- | --- | --- | --- | --- | --- | --- | --- | --- | --- | --- | --- | --- | --- | --- | --- | --- | --- | --- | --- |
| NCC1CN(c2nc3c(cc2F)c(=O)c(C(=O)O)cn3-c2ccc(F)cc2F)C/C1=N\OC(F)F (racemic) | 64 (≈ 129 µM) | 8 (≈ 16.1 µM) | 0.015 (≈ 0.0302 µM) | 1 (≈ 2.01 µM) | > 128 | 0.03 (≈ 0.0603 µM) | 16 (≈ 32.2 µM) | 32 (≈ 64.3 µM) | 4 (≈ 8.04 µM) | 0.008 (≈ 0.0161 µM) | 16 (≈ 32.2 µM) | 8 (≈ 16.1 µM) | 32 (≈ 64.3 µM) | 8 (≈ 16.1 µM) | 0.125 (≈ 0.251 µM) | 128 (≈ 257 µM) | 4 (≈ 8.04 µM) | 0.015 (≈ 0.0302 µM) | 2 (≈ 4.02 µM) | 4 (≈ 8.04 µM) | MIC (Escherichia coli [21]): 32 µg/mL (≈ 64.3 µM); MIC (Klebsiella pneumoniae [22]): 0.25 µg/mL (≈ 0.503 µM); MIC (Enterococcus faecium [23]): 16 µg/mL (≈ 32.2 µM); MIC (Streptococcus pneumoniae): 0.06 µg/mL (≈ 0.121 µM); MIC [24]: 64 µg/mL (≈ 129 µM); MIC (Enterococcus faecium [25]): 32 µg/mL (≈ 64.3 µM); MIC (Escherichia coli [26]): 64 µg/mL (≈ 129 µM); MIC (Escherichia coli [27]): > 128 µg/mL; MIC [28]: 2 µg/mL (≈ 4.02 µM); MIC (Staphylococcus aureus [29]): 16 µg/mL (≈ 32.2 µM); MIC [30]: 32 µg/mL (≈ 64.3 µM); MIC (Escherichia coli [31]): 0.008 µg/mL (≈ 0.0161 µM); MIC (Pseudomonas aeruginosa [32]): 1 µg/mL (≈ 2.01 µM); MIC (Staphylococcus aureus [33]): 0.015 µg/mL (≈ 0.0302 µM); MIC (Staphylococcus aureus [34]): 0.008 µg/mL (≈ 0.0161 µM); MIC (Enterococcus faecium [35]): 0.125 µg/mL (≈ 0.251 µM); MIC (Staphylococcus aureus [36]): 1 µg/mL (≈ 2.01 µM); MIC (Staphylococcus aureus [37]): 16 µg/mL (≈ 32.2 µM) |
| COc1c(N2C[C@@H]3CCCN[C@@H]3C2)c(F)cc2c(=O)c(C(=O)O)cn(C3CC3)c12 [MOXIFLOXACIN] | 16 (≈ 39.9 µM) | 4 (≈ 9.96 µM) | 0.03 (≈ 0.0747 µM) | 1 (≈ 2.49 µM) | 32 (≈ 79.7 µM) | 0.008 (≈ 0.0199 µM) | 8 (≈ 19.9 µM) | 16 (≈ 39.9 µM) | 0.5 (≈ 1.25 µM) | 0.008 (≈ 0.0199 µM) | 16 (≈ 39.9 µM) | 8 (≈ 19.9 µM) | 16 (≈ 39.9 µM) | 4 (≈ 9.96 µM) | 0.008 (≈ 0.0199 µM) | 16 (≈ 39.9 µM) | 1 (≈ 2.49 µM) | 0.008 (≈ 0.0199 µM) | 0.5 (≈ 1.25 µM) | 8 (≈ 19.9 µM) | MIC (Klebsiella pneumoniae [22]): 0.03 µg/mL (≈ 0.0747 µM); MIC (Enterococcus faecium [23]): 2 µg/mL (≈ 4.98 µM); MIC (Streptococcus pneumoniae): 0.008 µg/mL (≈ 0.0199 µM); MIC [24]: 16 µg/mL (≈ 39.9 µM); MIC (Enterococcus faecium [25]): 16 µg/mL (≈ 39.9 µM); MIC [28]: 0.5 µg/mL (≈ 1.25 µM); MIC (Staphylococcus aureus [29]): 8 µg/mL (≈ 19.9 µM); MIC [30]: 2 µg/mL (≈ 4.98 µM); MIC (Escherichia coli [31]): 0.008 µg/mL (≈ 0.0199 µM); MIC (Pseudomonas aeruginosa [32]): 0.5 µg/mL (≈ 1.25 µM); MIC (Staphylococcus aureus [33]): 0.008 µg/mL (≈ 0.0199 µM); MIC (Staphylococcus aureus [34]): 0.008 µg/mL (≈ 0.0199 µM); MIC (Enterococcus faecium [35]): 0.125 µg/mL (≈ 0.311 µM); MIC (Staphylococcus aureus [36]): 4 µg/mL (≈ 9.96 µM); MIC (Staphylococcus aureus [37]): 8 µg/mL (≈ 19.9 µM) |
